Columns and labels:
P2Y purinoceptor 12 = P2Y purinoceptor 12 (Homo sapiens, UniProt Q9H244); assay: Displacement of [3H]-2-methyl-thio-adenosine 5'-diphosphate from human recombinant P2Y12 expressed in CHO cell membranes by scintillation counting method
In short: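 CHO cells expressing recombinant P2Y₁₂ receptors, incubated with tritium-labeled 2-methyl-thio-adenosine 5'-diphosphate plus test compound; IC₅₀ from displacement curves, each point in triplicate; reference compound run with every compound set, and set re-analyzed if its IC₅₀ fell outside pre-set 95% confidence interval.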

Platelet [1] = assay: Inhibition of ADP-induced platelet aggregation in human platelet rich plasma assessed as remaining activity at 500 nM by in-vitro light transmission aggregometry assay; assay type: functional
In short: (§1)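 Light transmission aggregometry in human platelet-rich plasma; compound incubated, aggregation triggered with 3 µM ADP; remaining activity (RA) recorded at a single compound level (1000, 500 or 100 nM).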

[2] = Solubility in neutral pH; assay type: physicochemical
[3] = Solubility in basic pH; assay type: physicochemical
Cytochrome P450 3A4 [4] = target: T1, Cytochrome P450 3A4 (Homo sapiens, UniProt P08684); assay: Inhibition of CYP3A4 in human liver microsomes assessed as reduction in midazolam 1'-hydroxylation; assay type: ADME
T1 sequence (P08684 whole entry): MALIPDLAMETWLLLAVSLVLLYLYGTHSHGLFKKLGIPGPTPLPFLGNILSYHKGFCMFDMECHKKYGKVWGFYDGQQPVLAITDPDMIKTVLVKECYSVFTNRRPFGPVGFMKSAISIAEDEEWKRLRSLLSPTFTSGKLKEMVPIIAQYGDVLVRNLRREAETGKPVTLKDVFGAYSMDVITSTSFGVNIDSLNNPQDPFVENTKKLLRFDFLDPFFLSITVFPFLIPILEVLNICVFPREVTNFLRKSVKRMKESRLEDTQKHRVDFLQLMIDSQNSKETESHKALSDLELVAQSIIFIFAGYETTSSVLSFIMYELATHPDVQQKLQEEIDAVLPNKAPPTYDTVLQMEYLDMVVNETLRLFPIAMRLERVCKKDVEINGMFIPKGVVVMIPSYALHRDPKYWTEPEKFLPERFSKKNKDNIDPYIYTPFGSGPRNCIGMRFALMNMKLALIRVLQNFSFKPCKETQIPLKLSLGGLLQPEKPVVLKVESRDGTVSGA

Cytochrome P450 3A4 [5] = target: T1, Cytochrome P450 3A4; assay: Inhibition of CYP3A4 in human liver microsomes assessed as reduction in testosterone 6beta-hydroxylation; assay type: ADME
Cytochrome P450 2D6 = Cytochrome P450 2D6 (Homo sapiens, UniProt P10635); assay: Inhibition of CYP2D6 in human liver microsomes assessed as reduction in dextromethorphan-O demethylation; assay type: ADME
Sequence of Cytochrome P450 2D6 (P10635 whole entry): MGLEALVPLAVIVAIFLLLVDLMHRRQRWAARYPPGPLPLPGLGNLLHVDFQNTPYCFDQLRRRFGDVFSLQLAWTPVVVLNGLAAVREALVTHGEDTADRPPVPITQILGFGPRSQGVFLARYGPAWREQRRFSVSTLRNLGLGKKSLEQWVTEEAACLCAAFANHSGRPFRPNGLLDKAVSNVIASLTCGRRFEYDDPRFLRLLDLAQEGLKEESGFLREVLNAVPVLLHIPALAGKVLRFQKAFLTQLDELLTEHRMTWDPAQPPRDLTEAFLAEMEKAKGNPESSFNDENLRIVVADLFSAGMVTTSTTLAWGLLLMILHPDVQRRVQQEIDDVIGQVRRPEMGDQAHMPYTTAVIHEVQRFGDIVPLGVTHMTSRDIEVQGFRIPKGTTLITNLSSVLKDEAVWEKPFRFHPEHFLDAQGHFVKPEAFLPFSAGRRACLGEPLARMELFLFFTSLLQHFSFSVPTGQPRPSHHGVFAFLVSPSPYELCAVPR

Cytochrome P450 2C9 = Cytochrome P450 2C9 (Homo sapiens, UniProt P11712); assay: Inhibition of CYP2C9 in human liver microsomes assessed as reduction in diclofenac 4'-hydroxylation; assay type: ADME
Sequence of Cytochrome P450 2C9 (P11712 whole entry): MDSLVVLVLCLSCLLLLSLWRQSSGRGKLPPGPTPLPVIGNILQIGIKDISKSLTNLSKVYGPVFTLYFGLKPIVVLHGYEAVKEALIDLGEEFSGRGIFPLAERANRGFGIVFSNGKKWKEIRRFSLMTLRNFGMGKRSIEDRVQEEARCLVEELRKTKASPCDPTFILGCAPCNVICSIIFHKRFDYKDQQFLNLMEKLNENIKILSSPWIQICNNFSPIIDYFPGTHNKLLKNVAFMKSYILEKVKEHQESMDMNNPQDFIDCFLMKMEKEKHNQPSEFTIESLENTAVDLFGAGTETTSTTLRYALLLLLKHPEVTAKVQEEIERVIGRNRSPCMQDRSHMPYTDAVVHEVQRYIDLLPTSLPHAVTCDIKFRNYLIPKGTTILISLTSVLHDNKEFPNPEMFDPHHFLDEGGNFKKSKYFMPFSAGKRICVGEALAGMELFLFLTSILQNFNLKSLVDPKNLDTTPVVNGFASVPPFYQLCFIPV

Liver microsome [6] = assay: Metabolic stability assay in human liver microsomes assessed as parent drug disappearance at 1 uM after 20 mins by HPLC and mass spectrometry method; assay type: ADME
Liver microsome [7] = assay: Metabolic stability assay in rat liver microsomes assessed as parent drug disappearance at 1 uM after 20 mins by HPLC and mass spectrometry method; assay type: ADME
[8] = target: Voltage-gated inwardly rectifying potassium channel KCNH2 (Homo sapiens, UniProt Q12809); assay: Inhibition of human ERG expressed in HEK cells by patch-clamp assay; assay type: cell-based; details: hek293
Sequence of Voltage-gated inwardly rectifying potassium channel KCNH2 (Q12809 whole entry): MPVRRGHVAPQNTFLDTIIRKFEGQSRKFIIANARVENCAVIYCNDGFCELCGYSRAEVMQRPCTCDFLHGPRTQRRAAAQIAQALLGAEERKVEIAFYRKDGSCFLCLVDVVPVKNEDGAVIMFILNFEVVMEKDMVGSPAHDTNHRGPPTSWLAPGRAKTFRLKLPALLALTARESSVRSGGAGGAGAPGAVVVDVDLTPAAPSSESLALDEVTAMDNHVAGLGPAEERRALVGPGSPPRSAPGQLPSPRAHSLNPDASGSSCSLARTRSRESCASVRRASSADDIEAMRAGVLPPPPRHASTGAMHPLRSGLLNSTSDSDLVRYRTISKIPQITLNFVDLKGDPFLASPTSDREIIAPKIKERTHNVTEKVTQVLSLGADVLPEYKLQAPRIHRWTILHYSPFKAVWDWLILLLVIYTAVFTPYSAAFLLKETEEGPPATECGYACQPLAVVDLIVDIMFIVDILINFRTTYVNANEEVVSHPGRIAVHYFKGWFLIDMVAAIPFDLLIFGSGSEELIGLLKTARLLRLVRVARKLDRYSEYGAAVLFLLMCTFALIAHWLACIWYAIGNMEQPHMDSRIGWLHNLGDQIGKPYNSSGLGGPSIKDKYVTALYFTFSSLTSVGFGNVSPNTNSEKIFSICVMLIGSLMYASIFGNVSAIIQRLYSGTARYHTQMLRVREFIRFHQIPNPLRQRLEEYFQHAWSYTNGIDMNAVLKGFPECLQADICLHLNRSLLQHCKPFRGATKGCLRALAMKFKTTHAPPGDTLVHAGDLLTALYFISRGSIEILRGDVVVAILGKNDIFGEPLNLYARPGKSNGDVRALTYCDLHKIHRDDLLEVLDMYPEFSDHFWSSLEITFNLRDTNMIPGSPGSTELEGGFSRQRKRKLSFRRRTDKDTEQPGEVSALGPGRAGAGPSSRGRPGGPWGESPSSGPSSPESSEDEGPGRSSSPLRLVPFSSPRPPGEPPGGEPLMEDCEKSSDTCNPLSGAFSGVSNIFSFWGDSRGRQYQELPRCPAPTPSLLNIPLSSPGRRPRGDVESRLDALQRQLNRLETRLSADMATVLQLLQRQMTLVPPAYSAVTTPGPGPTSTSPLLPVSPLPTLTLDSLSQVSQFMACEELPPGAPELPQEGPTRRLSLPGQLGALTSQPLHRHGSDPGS

Platelet [9] = assay: Inhibition of ADP-induced platelet aggregation in human platelet rich plasma assessed as remaining activity at 100 nM by in-vitro light transmission aggregometry assay; assay type: functional; in short: as §1
Platelet [10] = assay: Inhibition of ADP-induced platelet aggregation in human platelet rich plasma by in-vitro light transmission aggregometry assay; assay type: functional; details: Homo sapiens, Platelet, Plasma
In short: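 Human platelet-rich plasma incubated with compound, aggregation induced by 3 µM ADP and read by light transmission aggregometry; IC₅₀ derived from concentration–response curve.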

[11] = Potency shift, ratio of IC50 for inhibition of ADP-induced platelet aggregation in human platelet rich plasma to IC50 for displacement of [3H]-2-methyl-thio-adenosine 5'-diphosphate from human recombinant P2Y12 expressed in CHO cell membranes

Sequence of P2Y purinoceptor 12 (Q9H244 whole entry): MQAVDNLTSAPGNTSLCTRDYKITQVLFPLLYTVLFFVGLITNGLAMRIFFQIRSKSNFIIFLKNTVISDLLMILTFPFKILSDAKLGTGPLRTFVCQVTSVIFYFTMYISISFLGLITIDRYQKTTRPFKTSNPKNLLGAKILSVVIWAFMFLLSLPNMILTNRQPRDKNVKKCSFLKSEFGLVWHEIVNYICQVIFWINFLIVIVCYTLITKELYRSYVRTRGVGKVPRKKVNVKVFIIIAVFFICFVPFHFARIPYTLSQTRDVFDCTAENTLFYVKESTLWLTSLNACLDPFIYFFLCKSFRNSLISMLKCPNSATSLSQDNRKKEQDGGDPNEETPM

| SMILES | IC50 (P2Y purinoceptor 12) | Activity (Platelet [1]) | solubility [2] | solubility [3] | inhibition (INH) (Cytochrome P450 3A4 [4]) | inhibition (INH) (Cytochrome P450 3A4 [5]) | inhibition (INH) (Cytochrome P450 2D6) | inhibition (INH) (Cytochrome P450 2C9) | Stability (Liver microsome [6]) | Stability (Liver microsome [7]) | inhibition (INH) [8] | Activity (Platelet [9]) | IC50 (Platelet [10]) | Ratio IC50 [11] |
| --- | --- | --- | --- | --- | --- | --- | --- | --- | --- | --- | --- | --- | --- | --- |
| CCOC(=O)N1CCN(C(=O)[C@H](CCC(=O)O)NC(=O)c2cc(N3CCCCC3CN(C)C)nc(-c3ccccc3)n2)CC1 (some centres undefined) | 0.291 µM | 30% | soluble | soluble | Not Active | Not Active | Not Active | Not Active | Stable | Stable | Not Active | – | – | – |
| CCOC(=O)N1CCN(C(=O)[C@H](CCC(=O)O)NC(=O)c2cc(N3CC[C@H](O)C3)nc(-c3ccccc3)n2)CC1 | 0.046 µM | <30% | soluble | soluble | Not Active | Not Active | Not Active | Not Active | Stable | Stable | Not Active | <70% | 0.068 µM | 1.5 |
| CCOC(=O)N1CCN(C(=O)[C@H](CCC(=O)O)NC(=O)c2cc(N3CCOCC3)nc(-c3ccccc3)n2)CC1 | – | <30% | soluble | soluble | Not Active | Not Active | Not Active | Not Active | Stable | Stable | Not Active | <70% | – | – |
| CCOC(=O)N1CCN(C(=O)[C@H](CCC(=O)O)NC(=O)c2cc(-n3cc(C)cn3)nc(-c3ccccc3)n2)CC1 | 0.027 µM | 30% | soluble | soluble | Not Active | Not Active | Not Active | Not Active | Stable | Stable | Not Active | – | 0.318 µM | 12 |
| CCOC(=O)N1CCN(C(=O)[C@H](CCC(=O)O)NC(=O)c2cc(-c3ccc(OC)cc3)nc(-c3ccccc3)n2)CC1 | 0.031 µM | 30% | soluble | soluble | Not Active | Not Active | Not Active | Not Active | Stable | Stable | Not Active | – | 0.523 µM | 17 |
| CCOC(=O)N1CCN(C(=O)[C@H](CCC(=O)O)NC(=O)c2cc(NC(C)COC)nc(-c3ccccc3)n2)CC1 (some centres undefined) | – | <30% | soluble | soluble | Not Active | Not Active | Not Active | Not Active | Stable | Stable | Not Active | <70% | 0.139 µM | 1.4 |
| CCOC(=O)N1CCN(C(=O)[C@H](CCC(=O)O)NC(=O)c2cc(CN3CCOCC3)nc(-c3ccccc3)n2)CC1 | 0.428 µM | – | soluble | soluble | Not Active | Not Active | Not Active | Not Active | Stable | Stable | Not Active | – | – | – |
| CCOC(=O)N1CCN(C(=O)[C@H](CCC(=O)O)NC(=O)c2cc(CN3CCCCC3)nc(-c3ccccc3)n2)CC1 | 0.533 µM | – | soluble | soluble | Not Active | Not Active | Not Active | Not Active | Stable | Stable | Not Active | – | – | – |
| CCOC(=O)N1CCN(C(=O)[C@H](CCC(=O)O)NC(=O)c2cc(N3CCCCC3)nc(-c3ccccc3)n2)CC1 | 0.201 µM | 30% | soluble | soluble | Not Active | Not Active | Not Active | Not Active | Stable | Stable | Not Active | – | – | – |
| CCOC(=O)N1CCN(C(=O)[C@H](CCC(=O)O)NC(=O)c2cc(NCCN3CCOCC3)nc(-c3ccccc3)n2)CC1 | 0.257 µM | 30% | soluble | soluble | Not Active | Not Active | Not Active | Not Active | Stable | Stable | Not Active | – | – | – |
| CCOC(=O)N1CCN(C(=O)[C@H](CCC(=O)O)NC(=O)c2cc(N[C@H]3CC[C@H](O)CC3)nc(-c3ccccc3)n2)CC1 | – | 30% | soluble | soluble | Not Active | Not Active | Not Active | Not Active | Stable | Stable | Not Active | – | – | – |
| CCCCOC(=O)N1CCN(C(=O)[C@H](CCC(=O)O)NC(=O)c2cc([C@H]3C[C@H]3COC)nc(-c3ccccc3)n2)CC1 (racemic) | 0.009 µM | – | soluble | soluble | Not Active | Not Active | Not Active | Not Active | Stable | Stable | Not Active | – | 0.287 µM | 32 |
| CCOC(=O)N1CCN(C(=O)[C@H](CCC(=O)O)NC(=O)c2cc(NS(=O)(=O)c3ccccc3)nc(-c3ccccc3)n2)CC1 | 0.266 µM | – | soluble | soluble | Not Active | Not Active | Not Active | Not Active | Stable | Stable | Not Active | – | – | – |
| CCCCOC(=O)N1CCN(C(=O)[C@H](CCC(=O)O)NC(=O)c2cc([C@H]3C[C@@H]3COC)nc(-c3ccccc3)n2)CC1 (racemic) | 0.003 µM | – | soluble | soluble | Not Active | Not Active | Not Active | Not Active | Stable | Stable | Not Active | – | 0.021 µM | 7 |
| CCOC(=O)N1CCN(C(=O)[C@H](CCC(=O)O)NC(=O)c2cc(NCCN(C)C)nc(-c3ccccc3)n2)CC1 | 2.78 µM | – | soluble | soluble | Not Active | Not Active | Not Active | Not Active | Stable | Stable | Not Active | – | – | – |
| CCOC(=O)N1CCN(C(=O)[C@H](CCC(=O)O)NC(=O)c2cc(NCCCO)nc(-c3ccccc3)n2)CC1 | 0.279 µM | 30% | soluble | soluble | Not Active | Not Active | Not Active | Not Active | Stable | Stable | Not Active | – | – | – |
| CCOC(=O)N1CCN(C(=O)[C@H](CCC(=O)O)NC(=O)c2cc(NC(C)C)nc(-c3ccccc3)n2)CC1 | 0.0955 µM | – | soluble | soluble | Not Active | Not Active | Not Active | Not Active | Stable | Stable | Not Active | – | 0.724 µM | 7.6 |
